# The source made the active and inactive calls. The rule behind the calls is not given here.
# Columns and labels:
# [1] = Cytotoxicity against human HuH7 cells after 72 hrs by SRB assay; assay type: functional, cell-based; settings: Huh-7, 72 h
# How it was run: (§1)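 Cells kept in DMEM with 10% FCS and penicillin/streptomycin at 37°C, 5% CO2. 2000–3000 cells/well were seeded, and medium was refreshed the next day. DMSO solutions were added over 2.5–40 µM with matched DMSO-only controls for 72 h. Cells were then TCA-fixed, stained with 0.4% SRB in 1% acetic acid, solubilized in 10 mM Tris pH 8 and read at 515 nm. Data were normalized to DMSO wells and expressed as mean ±SD.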
# MCF7 = test: Cytotoxicity against human MCF7 cells after 72 hrs by SRB assay; assay type: functional, cell-based; settings: MCF7, 72 h; how it was run: as §1
# [2] = Cytotoxicity against human HCT116 cells after 72 hrs by SRB assay; assay type: functional, cell-based; settings: HCT-116, 72 h; how it was run: as §1
# Huh-7 [3] = test: Induction of cell death in human HuH7 cells assessed as induction of intracytoplasmic vacuoles at cytotoxic IC50 level after 72 hrs by inverted light microscopy; assay type: functional, cell-based
# How it was run: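 They were viewed under an inverted light microscope at 20× for death morphology, including intracytoplasmic vacuoles.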
# Huh-7 [4] = test: Induction of cell death in human HuH7 cells assessed as nuclear condensation at cytotoxic IC50 level after 72 hrs by Hoechst 33258 staining based […]; assay type: functional
# How it was run: (§2)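 Cells were washed in cold PBS, fixed 10 min in cold methanol and stained with Hoechst 33258 at 3 µg/mL for 5 min in the dark. Nuclear condensation and fragmentation were examined by fluorescence microscopy at 40×.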
# Huh-7 [5] = test: Induction of cell death in human HuH7 cells assessed as DNA fragmentation at cytotoxic IC50 level after 72 hrs by Hoechst 33258 staining based […]; assay type: functional; how it was run: as §2
# Huh-7 [6] = test: Induction of autophagy in human HuH7 cells assessed as increase in LC3-2 formation at cytotoxic IC50 level after 72 hrs by Western blotting method; assay type: functional, cell-based
# [7] = Induction of cell cycle arrest in human Mahlavu cells assessed as accumulation at G0/G1 phase at cytotoxic IC50 level after 48 hrs by propidium iodide staining based FACS method; assay type: functional
# [8] = Induction of cell cycle arrest in human Mahlavu cells assessed as accumulation at S phase at cytotoxic IC50 level after 48 hrs by propidium iodide staining based FACS method; assay type: functional
# [9] = Induction of cell cycle arrest in human Mahlavu cells assessed as accumulation at G2/M phase at cytotoxic IC50 level after 48 hrs by propidium iodide staining based FACS method; assay type: functional
# [10] = Induction of cell cycle arrest in human HuH7 cells assessed as accumulation at G0/G1 phase at cytotoxic IC50 level after 48 hrs by propidium iodide staining based FACS method; assay type: functional, Huh-7
# How it was run: (§3)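 Huh7 cells were seeded at 150,000–300,000 per 100-mm dish and left 24 h. […] Cells were stained with a propidium iodide-containing cell cycle reagent, and subG1, G0/G1, S and G2/M fractions were scored by flow cytometry.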
# [11] = Induction of cell cycle arrest in human HuH7 cells assessed as accumulation at S phase at cytotoxic IC50 level after 48 hrs by propidium iodide staining based FACS method; assay type: functional, Huh-7; how it was run: as §3
# [12] = Induction of cell cycle arrest in human HuH7 cells assessed as accumulation at G2/M phase at cytotoxic IC50 level after 48 hrs by propidium iodide staining based FACS method; assay type: functional, Huh-7; how it was run: as §3
SMILES,IC50 [1] [µM],IC50 (MCF7) [µM],IC50 [2] [µM],other results
Cc1ccc(-c2cc(C(=O)Nc3ccncc3)nn2-c2ccc3ccccc3n2)cc1,8,15.4,8.1,
Cc1ccc(-c2cc(C(=O)N3CCN(c4ncccc4C(F)(F)F)CC3)nn2-c2ccc3ccccc3n2)cc1,12.7,5.8,9.7,
COc1ncccc1NC(=O)c1cc(-c2ccc(C)cc2)n(-c2ccc3ccccc3n2)n1,7.9,30.2,15.7,
Cc1ccc(-c2cc(C(=O)Nc3ccncc3Br)nn2-c2ccc3ccccc3n2)cc1,13.1,11,15.5,
Cc1ccc(-c2cc(C(=O)Nc3ccc(Cl)nc3Cl)nn2-c2ccc3ccccc3n2)cc1,14,12.7,7.9,
Cc1ccc(-c2cc(C(=O)N3CCN(c4ncc(C(F)(F)F)cc4Cl)CC3)nn2-c2ccc3ccccc3n2)cc1,8,48,13.3,
Cc1ccc(-c2cc(C(=O)N3CCN(c4ccccn4)CC3)nn2-c2ccc3ccccc3n2)cc1,4.8,12,5.1,
Cc1ccc(-c2cc(C(=O)N3CCN(c4ccncc4)CC3)nn2-c2ccc3ccccc3n2)cc1,7.8,4.7,7.1,Activity (Huh-7 [3]): Active; Activity (Huh-7 [4]): Active; Activity (Huh-7 [5]): Active; Activity (Huh-7 [6]): Active; Activity [7]: 52.9%; Activity [8]: 17%; Activity [9]: 24.4%; Activity [10]: 57.2%; Activity [11]: 7.2%; Activity [12]: 33%
Cc1ccc(-c2cc(C(=O)Nc3ncc(Br)cc3Br)nn2-c2ccc3ccccc3n2)cc1,11.5,16.9,9.6,
Cc1ccc(-c2cc(C(=O)N3CCN(c4c(Cl)cncc4Cl)CC3)nn2-c2ccc3ccccc3n2)cc1,4.6,9.7,4.8,
Cc1ccc(-c2cc(C(=O)N3CCN(c4ncccc4C#N)CC3)nn2-c2ccc3ccccc3n2)cc1,21.5,79.5,39.4,
CC[C@@]1(O)C(=O)OCc2c1cc1n(c2=O)Cc2cc3ccccc3nc2-1 [CAMPTOTHECIN],0.004,0.0006,0.00015,
Cc1ccc(-c2cc(C(=O)NCc3cccnc3)nn2-c2ccc3ccccc3n2)cc1,14.1,19,11.2,Activity (Huh-7 [3]): Active; Activity (Huh-7 [4]): Active; Activity (Huh-7 [5]): Active; Activity (Huh-7 [6]): Active; Activity [7]: 56.1%; Activity [8]: 14%; Activity [9]: 28.5%; Activity [10]: 56.1%; Activity [11]: 10.5%; Activity [12]: 32.3%
Cc1ccc(-c2cc(C(=O)N3CCN(c4cccc(C(F)(F)F)n4)CC3)nn2-c2ccc3ccccc3n2)cc1,10.2,11.4,9.4,
Cc1ccc(-c2cc(C(=O)N3CCN(c4ccc(C(F)(F)F)cn4)CC3)nn2-c2ccc3ccccc3n2)cc1,20.9,44.7,17,
